Assay results published in ChEMBL document CHEMBL3785067, “Synthesis and evaluation of 4-hydroxyl aurone derivatives as multifunctional agents for the treatment of Alzheimer's disease” (Bioorg Med Chem, 2016).

Assays:
[1] = target: T1, Amyloid-beta precursor protein (Homo sapiens, UniProt P05067); test: Inhibition of Cu2+-induced amyloid beta (1 to 42) (unknown origin) aggregation at 25 uM after 24 hrs by thioflavin-T fluorescence method
Procedure, shortened: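 Aβ1-42 (25 µM final) mixed with Cu2+ (25 µM final) in HEPES (20 mM, pH 6.60, 150 mM NaCl), with or without compound (25 µM final), and incubated at 37 °C for 24 h. 5 µM ThT in glycine-NaOH pH 8.50 then added and fluorescence read at ex 446/em 490 nm. Percent inhibition calculated from background-subtracted signal. Run in triplicate.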

[2] = target: T1, Amyloid-beta precursor protein; test: Inhibition of self-induced amyloid beta (1 to 42) (unknown origin) aggregation at 25 uM after 24 hrs by thioflavin-T fluorescence method
Procedure, shortened: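 HFIP-pretreated Aβ1-42 (25 µM final) incubated with compound (25 µM final) in 50 mM phosphate buffer pH 7.40 at 37 °C for 24 h. ThT (5 µM in 50 mM glycine-NaOH, pH 8.5) then added and fluorescence read at ex 446/em 490 nm. Background-subtracted inhibition = (1−IFi/IFc)×100. Run in triplicate.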

[3] = Antioxidant activity assessed as AAPH free radical scavenging activity measured as trolox equivalent at 5 uM preincubated for 15 mins followed by AAPH addition measured every min for 90 mins by fluorescence assay; format: physicochemical; conditions: 1.5 h
Procedure, shortened: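 ORAC-FL in 75 mM phosphate buffer pH 7.40. Sample plus fluorescein (150 nM final) pre-incubated 15 min at 37 °C, then AAPH added (12 mM final). Fluorescence read every minute for 90 min (ex 485/em 535 nm). Net AUC (blank-subtracted) converted to Trolox equivalents using a Trolox standard curve (1-8 µM). Samples tested at 1-10 µM, in duplicate, with at least three independent assays.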

Homo sapiens = organism: Homo sapiens; test: Selectivity ratio of IC50 for human recombinant MAO-A to IC50 for human recombinant MAO-B
[4] = target: T2, Amine oxidase [flavin-containing] B (Homo sapiens, UniProt P27338); test: Inhibition of human recombinant MAO-B using kynuramine as substrate after 30 mins by fluorescence spectrophotometry
T2 sequence (P27338 whole entry): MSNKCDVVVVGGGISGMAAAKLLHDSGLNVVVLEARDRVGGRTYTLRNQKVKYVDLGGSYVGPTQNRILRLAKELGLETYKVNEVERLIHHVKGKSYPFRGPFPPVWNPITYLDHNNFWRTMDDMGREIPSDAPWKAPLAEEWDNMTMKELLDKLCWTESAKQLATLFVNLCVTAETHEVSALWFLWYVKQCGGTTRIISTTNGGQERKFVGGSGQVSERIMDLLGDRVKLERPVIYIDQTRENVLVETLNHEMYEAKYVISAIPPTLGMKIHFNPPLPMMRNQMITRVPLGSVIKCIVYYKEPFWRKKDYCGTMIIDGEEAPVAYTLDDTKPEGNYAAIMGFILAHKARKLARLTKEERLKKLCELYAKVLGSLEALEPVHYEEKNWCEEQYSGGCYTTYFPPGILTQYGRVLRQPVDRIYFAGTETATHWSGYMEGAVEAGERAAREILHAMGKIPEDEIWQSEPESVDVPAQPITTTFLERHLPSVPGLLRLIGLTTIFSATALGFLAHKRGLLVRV

[5] = target: T3, Amine oxidase [flavin-containing] A (Homo sapiens, UniProt P21397); test: Inhibition of human recombinant MAO-A using kynuramine as substrate after 30 mins by fluorescence spectrophotometry
T3 sequence (P21397 whole entry): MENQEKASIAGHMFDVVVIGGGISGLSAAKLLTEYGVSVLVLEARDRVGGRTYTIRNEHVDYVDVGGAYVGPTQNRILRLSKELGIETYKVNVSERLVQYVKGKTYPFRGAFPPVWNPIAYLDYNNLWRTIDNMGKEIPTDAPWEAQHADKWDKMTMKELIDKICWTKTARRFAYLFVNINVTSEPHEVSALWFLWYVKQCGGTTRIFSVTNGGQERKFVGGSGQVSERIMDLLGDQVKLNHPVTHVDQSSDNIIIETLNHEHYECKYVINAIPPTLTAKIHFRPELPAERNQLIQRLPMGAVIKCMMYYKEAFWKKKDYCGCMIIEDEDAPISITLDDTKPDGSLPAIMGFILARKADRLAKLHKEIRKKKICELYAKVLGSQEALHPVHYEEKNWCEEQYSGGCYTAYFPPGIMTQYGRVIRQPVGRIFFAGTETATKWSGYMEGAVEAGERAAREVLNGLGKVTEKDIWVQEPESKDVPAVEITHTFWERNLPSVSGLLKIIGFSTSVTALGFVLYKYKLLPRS

[6] = Metal chelating activity assessed as compound-iron complex formation at 37.5 uM after 30 mins by UV-visual spectrometry; format: physicochemical; conditions: 0.5 h
Procedure, shortened: (§1)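 UV absorption spectra (200-600 nm) recorded for compound alone or with CuCl2, ZnCl2, AlCl3 or FeSO4 after 30 min incubation at room temperature.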

[7] = Metal chelating activity assessed as compound-zinc complex formation at 37.5 uM after 30 mins by UV-visual spectrometry; format: physicochemical; conditions: 0.5 h; procedure, shortened: as §1
[8] = Metal chelating activity assessed as compound-aluminium complex formation at 37.5 uM after 30 mins by UV-visual spectrometry; format: physicochemical; conditions: 0.5 h; procedure, shortened: as §1
[9] = Metal chelating activity assessed as compound-copper complex formation at 37.5 uM after 30 mins by UV-visual spectrometry; format: physicochemical; conditions: 0.5 h; procedure, shortened: as §1
[10] = Metal chelating activity assessed as mole fraction of compound required to show 1:1 stoichiometry for Cu2+-compound complex at 37.5 uM after 30 mins by UV-visual spectrometry; format: physicochemical; conditions: 0.5 h
Procedure, shortened: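 Molar-ratio titration of compound in methanol (37.5 µM final) with CuCl2 (3.75-150 µM final). UV spectra corrected by subtracting CuCl2 and compound at matching concentrations. Absorbance at 498 or 488 nm plotted against mole fraction; stoichiometry taken from the intersection of the fitted lines.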

[11] = Permeability of the compound at 100 ug/ml after 18 hrs by PAMPA-BBB assay
[12] = target: T3, Amine oxidase [flavin-containing] A; test: Inhibition of human recombinant MAO-A at 10 uM using kynuramine as substrate after 30 mins by fluorescence spectrophotometry; conditions: 0.5 h
Procedure, shortened: (§2)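 Recombinant human MAO-A or MAO-B (7.5 µg/mL) in 100 mM potassium phosphate with 20.2 mM KCl, pH 7.40. Kynuramine substrate at 45 µM (MAO-A) or 30 µM (MAO-B); DMSO below 4%. Incubated 37 °C for 30 min, stopped with 2N NaOH. 4-Hydroxyquinoline fluorescence read at ex 310/em 400 nm against a calibration curve. Single-concentration screen at 10 µM, in triplicate.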

[13] = target: T2, Amine oxidase [flavin-containing] B; test: Inhibition of human recombinant MAO-B at 10 uM using kynuramine as substrate after 30 mins by fluorescence spectrophotometry; conditions: 0.5 h; procedure, shortened: as §2
[14] = target: T1, Amyloid-beta precursor protein; test: Displacement of [125I]-2-[(4-Aminophenyl)methylene]-5-iodo-3(2H)-benzofuranone from amyloid beta (1 to 42) (unknown origin) after 3 hrs by gamma counting method

T1 sequence (P05067 whole entry): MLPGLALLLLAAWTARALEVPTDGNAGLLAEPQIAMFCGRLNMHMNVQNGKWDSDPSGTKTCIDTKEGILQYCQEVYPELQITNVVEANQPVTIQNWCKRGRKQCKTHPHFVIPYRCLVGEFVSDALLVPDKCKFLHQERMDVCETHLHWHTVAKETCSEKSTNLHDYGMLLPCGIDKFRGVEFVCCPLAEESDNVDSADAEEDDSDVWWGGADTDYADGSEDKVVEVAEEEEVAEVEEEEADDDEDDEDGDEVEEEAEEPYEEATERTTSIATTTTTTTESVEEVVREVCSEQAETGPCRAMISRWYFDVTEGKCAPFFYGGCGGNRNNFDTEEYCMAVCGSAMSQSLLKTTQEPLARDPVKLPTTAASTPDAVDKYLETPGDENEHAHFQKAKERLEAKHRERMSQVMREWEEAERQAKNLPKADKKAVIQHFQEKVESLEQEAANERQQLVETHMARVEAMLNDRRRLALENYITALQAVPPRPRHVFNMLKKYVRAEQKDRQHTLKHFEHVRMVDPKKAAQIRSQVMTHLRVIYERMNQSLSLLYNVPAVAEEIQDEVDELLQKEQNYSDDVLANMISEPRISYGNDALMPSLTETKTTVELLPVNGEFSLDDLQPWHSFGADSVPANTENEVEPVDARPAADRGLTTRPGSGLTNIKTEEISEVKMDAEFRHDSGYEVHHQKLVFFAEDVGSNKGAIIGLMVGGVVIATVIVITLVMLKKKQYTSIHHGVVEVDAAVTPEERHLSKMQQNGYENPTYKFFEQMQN

inhibition [1] [%] | inhibition [2] [%] | Activity [3] [equiv] | Ratio IC50 (Homo sapiens) | IC50 [4] [nM] | IC50 [5] [nM] | Activity [6] | Activity [7] | Activity [8] | Activity [9] | Activity [10] [molar ratio] | Papp at 18 h, 100 ug/ml [11] [×10⁻⁶ cm/s] | inhibition at 10 µM [12] [%] | inhibition at 10 µM [13] [%] | Ki [14] [nM] | Structure (SMILES)
50.1 | 80.7 | 2.5 | 3.18 | 340 | 1080 | – | – | – | – | – | – | – | – | – | O=C1/C(=C/c2ccc(N3CCOCC3)cc2)Oc2cc(O)cc(O)c21
84 | 99.2 | 1.9 | 0.69 | 393 | 271 | Not Active | Active | Active | Active | 0.95 | 6.68 | – | – | – | O=C1/C(=C/c2ccc(N3CCCCC3)cc2)Oc2cc(O)cc(O)c21
46 | 40.3 | 1 | > 44.2 | 226 | – | Not Active | Active | Active | Active | 1.11 | 7.24 | 18.3 | – | – | COc1cc(O)c2c(c1)O/C(=C\c1ccc(N3CCCCC3)cc1)C2=O
20.9 | 38 | 3.56 | – | – | – | – | – | – | – | – | – | 13.9 | 8.7 | – | O=C1c2c(O)cc(O)cc2OC1Cc1ccc(N2CCOCC2)cc1 (stereo not drawn)
– | – | – | – | – | – | – | – | – | – | – | – | – | – | 6.82 | CN(C)c1ccc(/C=C2\Oc3ccc([125I])cc3C2=O)cc1
71.6 | 22.3 | 2.43 | – | – | – | – | – | – | – | – | – | 16.8 | 13.5 | – | CN(C)c1ccc(/C=C2\Oc3cc(N(C)C)cc(O)c3C2=O)cc1
84.8 | 99.8 | 1.56 | 1.17 | 391 | 457 | – | – | – | – | – | – | – | – | – | O=C1/C(=C/c2ccc(N3CCCC3)cc2)Oc2cc(O)cc(O)c21
61.4 | 97.4 | 2.9 | 0.039 | 5940 | 233 | – | – | – | – | – | – | – | – | – | CN(C)c1ccc(/C=C2\Oc3cc(O)cc(O)c3C2=O)cc1
90.1 | 98.2 | 2.91 | – | – | – | – | – | – | – | – | – | 13.5 | 0.88 | – | CN(C)c1ccccc1/C=C1\Oc2cc(O)cc(O)c2C1=O
75.7 | 53.7 | 1.62 | > 14.2 | 703 | – | – | – | – | – | – | – | 20.7 | – | – | COc1cc(O)c2c(c1)O/C(=C\c1ccc(N(C)C)cc1)C2=O
52 | 77.7 | 2.5 | > 0.926 | 10800 | – | – | – | – | – | – | – | 15.8 | – | – | CN1CCN(c2ccc(/C=C3\Oc4cc(O)cc(O)c4C3=O)cc2)CC1
40.5 | 42.7 | 3.07 | – | – | – | – | – | – | – | – | – | 23.5 | 27.2 | – | CN(C)c1ccc(CC2Oc3cc(O)cc(O)c3C2=O)cc1 (stereo not drawn)
47.5 | 44.1 | 1.66 | > 6.67 | 1500 | – | – | – | – | – | – | – | 18.4 | – | – | COc1cc(O)c2c(c1)O/C(=C\c1ccc(N3CCOCC3)cc1)C2=O
86.6 | 95.3 | 1.97 | 0.035 | 808 | 27.9 | – | – | – | – | – | – | – | – | – | CCN(C)c1ccc(/C=C2\Oc3cc(O)cc(O)c3C2=O)cc1
88.9 | 91.7 | 2.04 | 0.344 | 334 | 115 | – | – | – | – | – | – | – | – | – | CCN(CC)c1ccc(/C=C2\Oc3cc(O)cc(O)c3C2=O)cc1
